# “And” between values parts separate entries of the source, which are not always exact repeats. Equal values may be shown once.
# Test system: U2OS
# Assay: Multiplex assay against U2OS
# Type: toxicity, cell-based
# Conditions: human
# Outline: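 Live cells were stained at seeding with Hoechst33342, BioTracker Green Microtubule Cytoskeleton Dye, MitoTracker Red and Annexin V Alexa Fluor 680. Following compound addition, they were imaged on a CQ1 microscope at 37°C and 5% CO2 and gated by CellPathfinder machine learning into Hoechst high-intensity objects or normal cells, with normal cells split into healthy, pyknosed or fragmented nuclei and pyknosed cells into mitotic or apoptotic. Tubulin, mitochondrial-mass and membrane-permeability phenotypes are per cents of healthy-nucleus cells.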
# [1] = 12 h, 1 µM, compound concentration 1 uM, replicate 1
# [2] = 12 h, 1 µM, compound concentration 1 uM, replicate 2
# [3] = 12 h, 10 µM, compound concentration 10 uM, replicate 1
# [4] = 12 h, 10 µM, compound concentration 10 uM, replicate 2
# [5] = 24 h, 1 µM, compound concentration 1 uM, replicate 1
# [6] = 24 h, 1 µM, compound concentration 1 uM, replicate 2
# [7] = 24 h, 10 µM, compound concentration 10 uM, replicate 1
# [8] = 24 h, 10 µM, compound concentration 10 uM, replicate 2
# [9] = 48 h, 1 µM, compound concentration 1 uM, replicate 1
# [10] = 48 h, 1 µM, compound concentration 1 uM, replicate 2
# [11] = 48 h, 10 µM, compound concentration 10 uM, replicate 1
# [12] = 48 h, 10 µM, compound concentration 10 uM, replicate 2
smiles,measurement,setting,value
Cl.Oc1ccc2c3c1O[C@H]1c4[nH]c5c(c4C[C@@]4(O)[C@@H](C2)N(CC2CC2)CC[C@]314)C[C@@]1(O)[C@H]2Cc3ccc(O)c4c3[C@@]1(CCN2CC1CC1)[C@H]5O4,Population Apoptotic (%),[1],38%
same,Population Fragmented Nuclei (%),[1],9%
same,Population Healthy Nuclei (%),[1],79%
same,Population Hoechst High Intensity Objects (%),[1],6%
same,Population Membrane Permeable-Phenotype (%),[1],9%
same,Population Mitochondria Different-Phenotype (%),[1],15%
same,Population Mitotic Cells (%),[1],61%
same,Population Normal (%),[1],93%
same,Population Tubulin-Different-Phenotype (%),[1],14%
same,Total Cell Count,[1],105
same,Population Apoptotic (%),[2],42%
same,Population Fragmented Nuclei (%),[2],3%
same,Population Healthy Nuclei (%),[2],86%
same,Population Hoechst High Intensity Objects (%),[2],9%
same,Population Membrane Permeable-Phenotype (%),[2],10%
same,Population Mitochondria Different-Phenotype (%),[2],19%
same,Population Mitotic Cells (%),[2],57%
same,Population Normal (%),[2],90%
same,Population Pyknosed Nuclei (%),[2],10%
same,Population Tubulin-Different-Phenotype (%),[2],17%
same,Total Cell Count,[2],97
same,Population Apoptotic (%),[3],57%
same,Population Fragmented Nuclei (%),[3],14%
same,Population Healthy Nuclei (%),[3],73%
same,Population Hoechst High Intensity Objects (%),[3],6%
same,Population Membrane Permeable-Phenotype (%),[3],6%
same,Population Mitochondria Different-Phenotype (%),[3],10%
same,Population Mitotic Cells (%),[3],42%
same,Population Normal (%),[3],93%
same,Population Pyknosed Nuclei (%),[3],12%
same,Population Tubulin-Different-Phenotype (%),[3],3%
same,Total Cell Count,[3],183
same,Population Apoptotic (%),[4],93%
same,Population Fragmented Nuclei (%),[4],12%
same,Population Healthy Nuclei (%),[4],48%
same,Population Hoechst High Intensity Objects (%),[4],7%
same,Population Membrane Permeable-Phenotype (%),[4],52%
same,Population Mitochondria Different-Phenotype (%),[4],26%
same,Population Mitotic Cells (%),[4],6%
same,Population Normal (%),[4],92%
same,Population Pyknosed Nuclei (%),[4],38%
same,Population Tubulin-Different-Phenotype (%),[4],89%
same,Total Cell Count,[4],73
same,Population Apoptotic (%),[5],30%
same,Population Fragmented Nuclei (%),[5],7%
same,Population Healthy Nuclei (%),[5],80%
same,Population Hoechst High Intensity Objects (%),[5],3%
same,Population Membrane Permeable-Phenotype (%),[5],6%
same,Population Mitochondria Different-Phenotype (%),[5],12%
same,Population Mitotic Cells (%),[5],69%
same,Population Normal (%),[5],96%
same,Population Pyknosed Nuclei (%),[5],11%
same,Population Tubulin-Different-Phenotype (%),[5],9%
same,Total Cell Count,[5],113
same,Population Apoptotic (%),[6],25%
same,Population Fragmented Nuclei (%),[6],3%
same,Population Healthy Nuclei (%),[6],91%
same,Population Hoechst High Intensity Objects (%),[6],4%
same,Population Membrane Permeable-Phenotype (%),[6],10%
same,Population Mitochondria Different-Phenotype (%),[6],13%
same,Population Mitotic Cells (%),[6],75%
same,Population Normal (%),[6],95%
same,Population Pyknosed Nuclei (%),[6],4%
same,Population Tubulin-Different-Phenotype (%),[6],18%
same,Total Cell Count,[6],94
same,Population Apoptotic (%),[7],55%
same,Population Fragmented Nuclei (%),[7],9%
same,Population Healthy Nuclei (%),[7],80%
same,Population Hoechst High Intensity Objects (%),[7],3%
same,Population Membrane Permeable-Phenotype (%),[7],3%
same,Population Mitochondria Different-Phenotype (%),[7],8%
same,Population Mitotic Cells (%),[7],45%
same,Population Normal (%),[7],96%
same,Population Pyknosed Nuclei (%),[7],10%
same,Population Tubulin-Different-Phenotype (%),[7],5%
same,Total Cell Count,[7],231
same,Population Apoptotic (%),[8],76%
same,Population Fragmented Nuclei (%),[8],13%
same,Population Healthy Nuclei (%),[8],58%
same,Population Hoechst High Intensity Objects (%),[8],13%
same,Population Membrane Permeable-Phenotype (%),[8],48%
same,Population Mitochondria Different-Phenotype (%),[8],33%
same,Population Mitotic Cells (%),[8],23%
same,Population Normal (%),[8],86%
same,Population Pyknosed Nuclei (%),[8],28%
same,Population Tubulin-Different-Phenotype (%),[8],77%
same,Total Cell Count,[8],91
same,Population Apoptotic (%),[9],22%
same,Population Fragmented Nuclei (%),[9],4%
same,Population Hoechst High Intensity Objects (%),[9],3%
same,Population Membrane Permeable-Phenotype (%),[9],2%
same,Population Mitochondria Different-Phenotype (%),[9],11%
same,Population Mitotic Cells (%),[9],77%
same,Population Normal (%),[9],96%
same,Population Pyknosed Nuclei (%),[9],8%
same,Population Tubulin-Different-Phenotype (%),[9],11%
same,Total Cell Count,[9],107
same,Population Apoptotic (%),[10],14%
same,Population Fragmented Nuclei (%),[10],6%
same,Population Healthy Nuclei (%),[10],87%
same,Population Hoechst High Intensity Objects (%),[10],4%
same,Population Membrane Permeable-Phenotype (%),[10],9%
same,Population Mitochondria Different-Phenotype (%),[10],16%
same,Population Mitotic Cells (%),[10],85%
same,Population Normal (%),[10],95%
same,Population Pyknosed Nuclei (%),[10],5%
same,Population Tubulin-Different-Phenotype (%),[10],14%
same,Total Cell Count,[10],96
same,Population Apoptotic (%),[11],47%
same,Population Fragmented Nuclei (%),[11],4%
same,Population Healthy Nuclei (%),[11],89%
same,Population Hoechst High Intensity Objects (%),[11],3%
same,Population Membrane Permeable-Phenotype (%),[11],1%
same,Population Mitochondria Different-Phenotype (%),[11],9%
same,Population Mitotic Cells (%),[11],52%
same,Population Normal (%),[11],96%
same,Population Pyknosed Nuclei (%),[11],6%
same,Population Tubulin-Different-Phenotype (%),[11],4%
same,Total Cell Count,[11],365
same,Population Apoptotic (%),[12],60%
same,Population Fragmented Nuclei (%),[12],11%
same,Population Healthy Nuclei (%),[12],73%
same,Population Hoechst High Intensity Objects (%),[12],8%
same,Population Membrane Permeable-Phenotype (%),[12],30%
same,Population Mitochondria Different-Phenotype (%),[12],34%
same,Population Mitotic Cells (%),[12],40%
same,Population Normal (%),[12],91%
same,Population Pyknosed Nuclei (%),[12],15%
same,Population Tubulin-Different-Phenotype (%),[12],84%
same,Total Cell Count,[12],129
C[C@H]1Oc2cc(cnc2N)-c2c(nn(C)c2C#N)CN(C)C(=O)c2ccc(F)cc21 [LORLATINIB],Population Apoptotic (%),[1],53% and 37%
same,Population Healthy Nuclei (%),[1],88% and 89%
same,Population Hoechst High Intensity Objects (%),[1],2% and 3%
same,Population Membrane Permeable-Phenotype (%),[1],14%
same,Population Mitochondria Different-Phenotype (%),[1],20% and 32%
same,Population Mitotic Cells (%),[1],46% and 62%
same,Population Normal (%),[1],97% and 96%
same,Population Pyknosed Nuclei (%),[1],6% and 4%
same,Population Tubulin-Different-Phenotype (%),[1],15% and 22%
same,Total Cell Count,[1],195 and 218
same,Population Apoptotic (%),[2],25% and 0%
same,Population Healthy Nuclei (%),[2],84% and 77%
same,Population Hoechst High Intensity Objects (%),[2],11% and 9%
same,Population Membrane Permeable-Phenotype (%),[2],15% and 8%
same,Population Mitochondria Different-Phenotype (%),[2],35% and 38%
same,Population Mitotic Cells (%),[2],75% and 100%
same,Population Normal (%),[2],88% and 90%
same,Population Pyknosed Nuclei (%),[2],10% and 2%
same,Population Tubulin-Different-Phenotype (%),[2],26% and 35%
same,Total Cell Count,[2],129 and 122
same,Population Apoptotic (%),[5],57% and 38%
same,Population Fragmented Nuclei (%),[5],6% and 5%
same,Population Healthy Nuclei (%),[5],86% and 87%
same,Population Hoechst High Intensity Objects (%),[5],2%
same,Population Membrane Permeable-Phenotype (%),[5],11% and 7%
same,Population Mitochondria Different-Phenotype (%),[5],22% and 25%
same,Population Mitotic Cells (%),[5],42% and 61%
same,Population Normal (%),[5],97%
same,Population Pyknosed Nuclei (%),[5],6% and 7%
same,Population Tubulin-Different-Phenotype (%),[5],16% and 28%
same,Total Cell Count,[5],254 and 277
same,Population Apoptotic (%),[6],55% and 21%
same,Population Fragmented Nuclei (%),[6],9% and 18%
same,Population Healthy Nuclei (%),[6],81% and 70%
same,Population Hoechst High Intensity Objects (%),[6],9% and 6%
same,Population Membrane Permeable-Phenotype (%),[6],14% and 8%
same,Population Mitochondria Different-Phenotype (%),[6],33% and 41%
same,Population Mitotic Cells (%),[6],44% and 78%
same,Population Normal (%),[6],90% and 93%
same,Population Pyknosed Nuclei (%),[6],8% and 10%
same,Population Tubulin-Different-Phenotype (%),[6],31%
same,Total Cell Count,[6],140 and 145
